{
  "source": "ChEMBL document CHEMBL1152660",
  "about": "“Structural analogues of diosgenyl saponins: synthesis and anticancer activity” (Bioorg Med Chem, 2009)",
  "key": {"MCF7": {"test_system": "MCF7", "test": "Cytotoxicity against human MCF7 cells at 50 uM after 72 hrs by MTT assay", "assay_type": "functional", "method_in_brief": "(§1)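 The MTT proliferation assay used MCF-7 or HeLa cells at 2000 per well in DMEM with 10% FBS at 37 °C and 5% CO2, with a 3-day exposure to DMSO-dissolved analogues diluted in medium. Compounds were tested up to the top concentration. A490 at that concentration is reported as percent of the absorbance of untreated cells.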"}, "HeLa": {"test_system": "HeLa", "test": "Cytotoxicity against human HeLa cells at 50 uM after 72 hrs by MTT assay", "assay_type": "functional, cell-based", "method_in_brief": "as §1"}, "MCF7 (human)": {"test_system": "MCF7 (human)", "test": "Cytotoxicity against human MCF7 cells after 72 hrs by MTT assay", "conditions": "MCF7, 72 h"}, "HeLa (human)": {"test_system": "HeLa (human)", "test": "Cytotoxicity against human HeLa cells after 72 hrs by MTT assay"}},
  "note": "Activity calls are given as the source filed them. The calls are words filed in the database; no cut-off is given here.",
  "data": [
    {"smiles": "C[C@@H]1CC[C@@]2(OC1)O[C@H]1C[C@H]3[C@@H]4CC=C5C[C@@H](O[C@@H]6O[C@H](CO)[C@@H](O[C@@H]7O[C@@H](C)[C@H](O)[C@@H](O)[C@H]7O)[C@H](O)[C@H]6NC(=O)c6ccccc6)CC[C@]5(C)[C@H]4CC[C@]3(C)[C@H]1[C@@H]2C", "values": [
      {"measurement": "Activity", "setting": "MCF7", "result": 68, "unit": "%"},
      {"measurement": "Activity", "setting": "HeLa", "result": "inactive"},
      {"measurement": "IC50", "setting": "MCF7 (human)", "result": "> 50", "unit": "µM"}
    ]},
    {"smiles": "C[C@@H]1CC[C@@]2(OC1)O[C@H]1C[C@H]3[C@@H]4CC=C5C[C@@H](O[C@@H]6O[C@H](CO)[C@@H](O)[C@H](O)[C@H]6NC(=O)c6cccc([N+](=O)[O-])c6)CC[C@]5(C)[C@H]4CC[C@]3(C)[C@H]1[C@@H]2C", "values": [
      {"measurement": "IC50", "setting": "MCF7 (human)", "result": 13.6, "unit": "µM"},
      {"measurement": "IC50", "setting": "HeLa (human)", "result": 16.1, "unit": "µM"}
    ]},
    {"smiles": "C[C@@H]1CC[C@@]2(OC1)O[C@H]1C[C@H]3[C@@H]4CC=C5C[C@@H](O[C@@H]6O[C@H](CO)[C@@H](O[C@@H]7O[C@@H](C)[C@H](O)[C@@H](O)[C@H]7O)[C@H](O)[C@H]6NC(=O)CCCCC6CCSS6)CC[C@]5(C)[C@H]4CC[C@]3(C)[C@H]1[C@@H]2C", "note": "(mixture of isomers)", "values": [
      {"measurement": "IC50", "setting": "MCF7 (human)", "result": 18.8, "unit": "µM"},
      {"measurement": "IC50", "setting": "HeLa (human)", "result": 39.9, "unit": "µM"}
    ]},
    {"smiles": "C[C@@H]1CC[C@@]2(OC1)O[C@H]1C[C@H]3[C@@H]4CC=C5C[C@@H](O[C@@H]6O[C@H](CO)[C@@H](O[C@@H]7O[C@@H](C)[C@H](O)[C@@H](O)[C@H]7O)[C@H](O)[C@H]6NC(=O)c6cccc([N+](=O)[O-])c6)CC[C@]5(C)[C@H]4CC[C@]3(C)[C@H]1[C@@H]2C", "values": [
      {"measurement": "IC50", "setting": "MCF7 (human)", "result": 22.8, "unit": "µM"},
      {"measurement": "IC50", "setting": "HeLa (human)", "result": 39.4, "unit": "µM"}
    ]},
    {"smiles": "COc1cccc2c1C(=O)c1c(O)c3c(c(O)c1C2=O)C[C@@](O)(C(=O)CO)C[C@@H]3O[C@H]1C[C@H](N)[C@H](O)[C@H](C)O1", "note": "[DOXORUBICIN]", "values": [
      {"measurement": "IC50", "setting": "MCF7 (human)", "result": 0.73, "unit": "µM"},
      {"measurement": "IC50", "setting": "HeLa (human)", "result": 1.03, "unit": "µM"}
    ]},
    {"smiles": "C[C@@H]1CC[C@@]2(OC1)O[C@H]1C[C@H]3[C@@H]4CC=C5C[C@@H](O[C@@H]6O[C@H](CO)[C@@H](O[C@@H]7O[C@@H](C)[C@H](O)[C@@H](O)[C@H]7O)[C@H](O)[C@H]6NC(=O)c6cc([N+](=O)[O-])cc([N+](=O)[O-])c6)CC[C@]5(C)[C@H]4CC[C@]3(C)[C@H]1[C@@H]2C", "values": [
      {"measurement": "Activity", "setting": "HeLa", "result": "inactive"},
      {"measurement": "IC50", "setting": "MCF7 (human)", "result": 39.5, "unit": "µM"}
    ]},
    {"smiles": "C[C@@H]1CC[C@@]2(OC1)O[C@H]1C[C@H]3[C@@H]4CC=C5C[C@@H](O[C@@H]6O[C@H](CO)[C@@H](O)[C@H](O)[C@H]6NC(=O)c6cc([N+](=O)[O-])cc([N+](=O)[O-])c6)CC[C@]5(C)[C@H]4CC[C@]3(C)[C@H]1[C@@H]2C", "values": [
      {"measurement": "IC50", "setting": "MCF7 (human)", "result": 18.7, "unit": "µM"},
      {"measurement": "IC50", "setting": "HeLa (human)", "result": 21, "unit": "µM"}
    ]},
    {"smiles": "C[C@@H]1CC[C@@]2(OC1)O[C@H]1C[C@H]3[C@@H]4CC=C5C[C@@H](O[C@@H]6O[C@H](CO)[C@@H](O)[C@H](O)[C@H]6NC(=O)c6ccccc6)CC[C@]5(C)[C@H]4CC[C@]3(C)[C@H]1[C@@H]2C", "values": [
      {"measurement": "IC50", "setting": "MCF7 (human)", "result": 19.4, "unit": "µM"},
      {"measurement": "IC50", "setting": "HeLa (human)", "result": 18, "unit": "µM"}
    ]},
    {"smiles": "C[C@@H]1CC[C@@]2(OC1)O[C@H]1C[C@H]3[C@@H]4CC=C5C[C@@H](O[C@@H]6O[C@H](CO)[C@@H](O)[C@H](O)[C@H]6NC(=O)CCCCC6CCSS6)CC[C@]5(C)[C@H]4CC[C@]3(C)[C@H]1[C@@H]2C", "note": "(stereo partly drawn) [ALPHA LIPOYL]", "values": [
      {"measurement": "IC50", "setting": "MCF7 (human)", "result": 6.9, "unit": "µM"},
      {"measurement": "IC50", "setting": "HeLa (human)", "result": 7.3, "unit": "µM"}
    ]}
  ]
}
